In ChEMBL document CHEMBL4396897, “Potent 5-Cyano-6-phenyl-pyrimidin-Based Derivatives Targeting DCN1-UBE2M Interaction” (J Med Chem, 2019) one finds Ki, Activity and viability data, which are given here for one compound.

The target in one test is T1, DCN1-like protein 3 (Homo sapiens, UniProt Q8IWE4).
T1 sequence (Q8IWE4 whole entry): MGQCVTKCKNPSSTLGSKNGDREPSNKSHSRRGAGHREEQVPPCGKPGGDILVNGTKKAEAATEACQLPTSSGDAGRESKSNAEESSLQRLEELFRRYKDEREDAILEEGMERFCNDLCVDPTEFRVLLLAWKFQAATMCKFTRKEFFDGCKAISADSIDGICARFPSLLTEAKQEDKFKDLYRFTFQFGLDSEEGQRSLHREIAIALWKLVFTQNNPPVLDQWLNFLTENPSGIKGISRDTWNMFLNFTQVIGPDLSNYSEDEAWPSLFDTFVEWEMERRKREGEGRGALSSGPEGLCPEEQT
Briefly: Binding affinity to N-terminal GST tagged recombinant DCN3 (unknown origin) (86 to 304 residues) expressed in Escherichia coli BL21(DE3) assessed as reduction in DCN1/FAM-labelled N-terminal acetylated UBE2M (1 to 21 residues) protein-protein interaction after 30 mins by HTRF assay. In a few lines:
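HTRF competition: 5nM GST-tagged DCN (1-5) and 5nM AcUBE2M1-21-biotin peptide, with streptavidin-XL665 and anti-GST cryptate, in 100mM phosphate buffer pH 6.5 with 0.02% Tween-20. Cocktail pre-incubated 30min at room temperature, compound added, then 30min more. Excitation 320nm, emission 615/665nm. Ki from three independent repeats, mean ± SD.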
A general note: Time-resolved FRET reads energy transfer from a long-lived donor to a nearby acceptor.

Another test relates to KYSE-140. Kind of test: Antiproliferative activity against human KYSE-140 after 72 hrs by MTT assay. Type of test: functional, cell-based. The essentials: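 MTT viability assay: cells seeded at 2~5×10^3 per well, exposed to serial dilutions of compound for 72h, then MTT (5 mg/mL in PBS) added for 4h at 37°C. Formazan dissolved in DMSO and read at 490nm. IC50 reported as mean ± SD of three independent experiments.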

In test [1] the test system is A549. Briefly: Induction of apoptosis in human A549 cells assessed as early apoptotic cells at 5 uM after 48 hrs by Annexin V-FITC/propidium iodide staining based flow cytometry (reference value: 3.63%). Type of test: functional.
Test [2] has as its system A549. Briefly: Induction of apoptosis in human A549 cells assessed as viable cells at 2.5 uM after 48 hrs by Annexin V-FITC/propidium iodide staining based flow cytometry (reference value: 92.9%). Type of test: functional. The note with it: A549, 48 h, read-out: Activity. (In flow cytometry, cells or beads pass a laser one at a time.)
Test [3] deals with NCI-H1975. Briefly: Induction of apoptosis in human NCI-NCI-H1975 cells assessed as early apoptotic cells at 5 uM after 48 hrs by Annexin V-FITC/propidium iodide staining based flow cytometry (reference value: 2.47%). Type of test: functional.
Test [4] concerns NCI-H1975. Briefly: Induction of apoptosis in human NCI-NCI-H1975 cells assessed as late apoptotic cells at 5 uM after 48 hrs by Annexin V-FITC/propidium iodide staining based flow cytometry (reference value: 0.46%). Type of test: functional.

Calls of active or inactive are those of the source. The rule behind the calls is not given here.

On to `C#CCSc1nc(Sc2nccs2)c(C#N)c(-c2ccc(C)cc2)n1`, for which the Ki (commonly the dissociation constant of the complex between target and ligand, obtained from inhibition or displacement) at DCN1-like protein 3 was found to be 592 nM. Besides, in the test with KYSE-140, the outcome was Active. In addition, the Activity with A549 [1] is listed as 8.75%; in the test with NCI-H1975 [3] it was 28.4%; in the test on NCI-H1975 [4], 29%. Further, in the test with A549 [2], the viability at 2.5 µM was determined as 82.2%.
